Test results as given in ChEMBL document CHEMBL1134462, “Toward a rational design of peptide inhibitors of ribonucleotide reductase: structure-function and modeling studies” (J Med Chem, 2001).
Non-standard residues stand in square brackets, D forms with d. Residues, ends and D or L forms follow the SMILES beside them. aThr = C[C@H](O)[C@H](N)C(=O)O

test: Relative dissociation constant evaluated against mouse Ribonucleotide Reductase (RR)
How it was run: (§1)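 Competition of free ligand with column-bound FTLDADF (Sepharose mixed ~60:40 with underivatized Sepharose) for mouse R1. mR1 (4.4 μM) premixed with ligand (typically 100 μM) in 50 mM Tris pH 8.5, 10 mM DTT, 100 μM dTTP, held 30 min on spin column, then centrifuged. Eluted R1 measured by Bradford assay, duplicates; Kd derived from elution versus no-ligand control, expressed relative to AcFTLDADF standard.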

Row | SMILES | Relative Kd
1 | CC(C)C[C@H](NC(=O)[C@@H](NC(=O)[C@H](Cc1ccccc1)NC=O)[C@H](C)O)C(=O)N[C@@H](CC(=O)O)C(=O)N[C@@H](C)C(=O)N[C@@H](CC(=O)O)C(=O)N[C@@H](Cc1ccccc1)C(=O)O | 2.4
2 | CC(=O)N[C@@H](C)C(=O)N[C@H](C(=O)N[C@@H](CC(C)C)C(=O)N[C@@H](CC(=O)O)C(=O)N[C@@H](C)C(=O)N[C@@H](CC(=O)O)C(=O)N[C@@H](Cc1ccccc1)C(=O)O)[C@H](C)O | > 30
3 | CC(C)C[C@H](NC(=O)[C@@H](NC(=O)[C@H](Cc1ccccc1)NC(=O)Cc1ccccc1)[C@H](C)O)C(=O)N[C@@H](CC(=O)O)C(=O)N[C@@H](C)C(=O)N[C@@H](CC(=O)O)C(=O)N[C@@H](Cc1ccccc1)C(=O)O | 0.8
4 | CC(=O)N[C@@H](CC(C)C)C(=O)N[C@H](C(=O)N[C@@H](CC(C)C)C(=O)N[C@@H](CC(=O)O)C(=O)N[C@@H](C)C(=O)N[C@@H](CC(=O)O)C(=O)N[C@@H](Cc1ccccc1)C(=O)O)[C@H](C)O (Ac-L[aThr]LDADF-OH) | > 30
5 | CC(C)C[C@H](NC(=O)[C@@H](NC(=O)[C@H](Cc1ccccc1)NC(=O)OCC1c2ccccc2-c2ccccc21)[C@H](C)O)C(=O)N[C@@H](CC(=O)O)C(=O)N[C@@H](C)C(=O)N[C@@H](CC(=O)O)C(=O)N[C@@H](Cc1ccccc1)C(=O)O | 1.4
6 | CC(=O)N[C@@H](Cc1ccccc1)C(=O)N[C@H](C(=O)N[C@@H](CC(C)C)C(=O)N[C@@H](CC(=O)O)C(=O)N[C@@H](C)C(=O)N[C@@H](CC(=O)O)C(=O)N[C@@H](Cc1c(F)c(F)c(F)c(F)c1F)C(=O)O)[C@H](C)O | 16
7 | CC(C)C[C@H](NC(=O)[C@@H](NC(=O)[C@H](Cc1ccccc1)NC(=O)Cc1ccc([N+](=O)[O-])cc1)[C@H](C)O)C(=O)N[C@@H](CC(=O)O)C(=O)N[C@@H](C)C(=O)N[C@@H](CC(=O)O)C(=O)N[C@@H](Cc1ccccc1)C(=O)O | 0.8
8 | COc1ccc(CC(=O)N[C@@H](Cc2ccccc2)C(=O)N[C@H](C(=O)N[C@@H](CC(C)C)C(=O)N[C@@H](CC(=O)O)C(=O)N[C@@H](C)C(=O)N[C@@H](CC(=O)O)C(=O)N[C@@H](Cc2ccccc2)C(=O)O)[C@H](C)O)cc1 | 0.8
9 | CCCC(=O)N[C@@H](Cc1ccccc1)C(=O)N[C@H](C(=O)N[C@@H](CC(C)C)C(=O)N[C@@H](CC(=O)O)C(=O)N[C@@H](C)C(=O)N[C@@H](CC(=O)O)C(=O)N[C@@H](Cc1ccccc1)C(=O)O)[C@H](C)O | 1
10 | CC(=O)N[C@H](C(=O)N[C@H](C(=O)N[C@@H](CC(C)C)C(=O)N[C@@H](CC(=O)O)C(=O)N[C@@H](C)C(=O)N[C@@H](CC(=O)O)C(=O)N[C@@H](Cc1ccccc1)C(=O)O)[C@H](C)O)C(C)C | > 30
11 | CC(=O)N[C@@H](Cc1ccccc1)C(=O)N[C@H](C(=O)N[C@@H](CC(C)C)C(=O)N[C@@H](CC(=O)O)C(=O)N[C@@H](C)C(=O)N[C@@H](CC(=O)O)C(=O)N[C@@H](CCC(N)=O)C(=O)O)[C@H](C)O | > 30
12 | CC(C)C[C@H](NC(=O)[C@@H](NC(=O)[C@H](Cc1ccccc1)NC(=O)c1ccnc(-c2cc(C(=O)O)ccn2)c1)[C@H](C)O)C(=O)N[C@@H](CC(=O)O)C(=O)N[C@@H](C)C(=O)N[C@@H](CC(=O)O)C(=O)N[C@@H](Cc1ccccc1)C(=O)O | 0.6
13 | CC(C)C[C@H](NC(=O)[C@@H](NC(=O)[C@H](Cc1ccccc1)NC(=O)c1ccccc1)[C@H](C)O)C(=O)N[C@@H](CC(=O)O)C(=O)N[C@@H](C)C(=O)N[C@@H](CC(=O)O)C(=O)N[C@@H](Cc1ccccc1)C(=O)O | 1.9

Continued, values first:

Row | Relative Kd | SMILES
14 | 6.6 | CC(=O)N[C@H](C(=O)N[C@H](C(=O)N[C@@H](CC(C)C)C(=O)N[C@@H](CC(=O)O)C(=O)N[C@@H](C)C(=O)N[C@@H](CC(=O)O)C(=O)N[C@@H](Cc1ccccc1)C(=O)O)[C@H](C)O)c1ccccc1
15 | > 30 | COc1ccccc1C[C@H](NC(=O)[C@H](CC(=O)O)NC(=O)[C@H](C)NC(=O)[C@H](CC(=O)O)NC(=O)[C@H](CC(C)C)NC(=O)[C@@H](NC(=O)[C@H](Cc1ccccc1)NC(C)=O)[C@H](C)O)C(=O)O
16 | 3.1 | CC(=O)N[C@@H](Cc1ccccc1)C(=O)N[C@H](C(=O)N[C@@H](CC(C)C)C(=O)N[C@@H](CC(=O)O)C(=O)N[C@@H](C)C(=O)N[C@@H](CC(=O)O)C(=O)N[C@@H](Cc1ccc(Cl)cc1)C(=O)O)[C@H](C)O
17 | 24 | CC(=O)N[C@@H](Cc1ccccc1)C(=O)N[C@H](C(=O)N[C@@H](CC(C)C)C(=O)N[C@@H](CC(=O)O)C(=O)N[C@@H](C)C(=O)N[C@@H](CC(=O)O)C(=O)N[C@@H](Cc1ccc(O)cc1)C(=O)O)[C@H](C)O
18 | 4.7 | CC(=O)N[C@@H](Cc1ccccc1)C(=O)N[C@H](C(=O)N[C@@H](CC(C)C)C(=O)N[C@@H](CC(=O)O)C(=O)N[C@@H](C)C(=O)N[C@@H](CC(=O)O)C(=O)N[C@@H](Cc1ccc(C)cc1)C(=O)O)[C@H](C)O
19 | 8.6 | CC(=O)N[C@@H](Cc1ccccc1)C(=O)N[C@H](C(=O)N[C@@H](CC(C)C)C(=O)N[C@@H](CC(=O)O)C(=O)N[C@@H](C)C(=O)N[C@@H](CC(=O)O)C(=O)N[C@H](Cc1ccccc1)C(=O)O)[C@H](C)O
20 | > 30 | CC(=O)N[C@@H](Cc1ccccc1)C(=O)N[C@H](C(=O)N[C@@H](CC(C)C)C(=O)N[C@@H](CC(=O)O)C(=O)N[C@@H](C)C(=O)N[C@@H](CC(=O)O)C(=O)N[C@@H](Cc1ccccc1)C(N)=O)[C@H](C)O
21 | 23 | CC(=O)N[C@@H](Cc1ccccc1)C(=O)N[C@H](C(=O)N[C@@H](CC(C)C)C(=O)N[C@@H](CC(=O)O)C(=O)N[C@@H](C)C(=O)N[C@@H](CC(=O)O)C(=O)N[C@@H](Cc1ccc(N)cc1)C(=O)O)[C@H](C)O
22 | 8.2 | COc1cccc(C[C@H](NC(=O)[C@H](CC(=O)O)NC(=O)[C@H](C)NC(=O)[C@H](CC(=O)O)NC(=O)[C@H](CC(C)C)NC(=O)[C@@H](NC(=O)[C@H](Cc2ccccc2)NC(C)=O)[C@H](C)O)C(=O)O)c1
23 | 2 | CC(=O)N[C@@H](Cc1ccccc1)C(=O)N[C@H](C(=O)N[C@@H](CC(C)C)C(=O)N[C@@H](CC(=O)O)C(=O)N[C@@H](C)C(=O)N[C@@H](CC(=O)O)C(=O)N[C@@H](Cc1ccccc1F)C(=O)O)[C@H](C)O
24 | 16 | COc1ccc(C[C@H](NC(=O)[C@H](CC(=O)O)NC(=O)[C@H](C)NC(=O)[C@H](CC(=O)O)NC(=O)[C@H](CC(C)C)NC(=O)[C@@H](NC(=O)[C@H](Cc2ccccc2)NC(C)=O)[C@H](C)O)C(=O)O)cc1
25 | 6.3 | CCC(=O)N[C@@H](Cc1ccccc1)C(=O)N[C@H](C(=O)N[C@@H](CC(C)C)C(=O)N[C@@H](CC(=O)O)C(=O)N[C@@H](C)C(=O)N[C@@H](CC(=O)O)C(=O)N[C@@H](Cc1ccccc1)C(=O)O)[C@H](C)O
26 | 6.3 | CC(=O)N[C@@H](Cc1ccccc1)C(=O)N[C@H](C(=O)N[C@@H](CC(C)C)C(=O)N[C@@H](CC(=O)O)C(=O)N[C@@H](C)C(=O)N[C@@H](CC(=O)O)C(=O)N[C@@H](Cc1cccc(O)c1)C(=O)O)[C@H](C)O
27 | 10 | CC(=O)N[C@@H](Cc1ccccc1)C(=O)N[C@H](C(=O)N[C@@H](CC(C)C)C(=O)N[C@@H](CC(=O)O)C(=O)N[C@@H](C)C(=O)N[C@@H](CC(=O)O)C(=O)N[C@@H](Cc1c[nH]c2ccccc12)C(=O)O)[C@H](C)O
28 | 26 | CC(=O)N[C@@H](Cc1ccccc1)C(=O)N[C@H](C(=O)N[C@@H](CC(C)C)C(=O)N[C@@H](CC(=O)O)C(=O)N[C@@H](C)C(=O)N[C@@H](CC(=O)O)C(=O)N[C@@H](Cc1ccccc1O)C(=O)O)[C@H](C)O
29 | 1 | CC(=O)N[C@@H](Cc1ccccc1)C(=O)N[C@H](C(=O)N[C@@H](CC(C)C)C(=O)N[C@@H](CC(=O)O)C(=O)N[C@@H](C)C(=O)N[C@@H](CC(=O)O)C(=O)N[C@@H](Cc1ccccc1)C(=O)O)[C@H](C)O
30 | > 30 | CC(=O)N[C@@H](Cc1ccccc1)C(=O)N[C@H](C(=O)N[C@@H](CC(C)C)C(=O)N[C@@H](CC(=O)O)C(=O)N[C@@H](C)C(=O)N[C@@H](CC(=O)O)C(=O)N[C@@H](Cc1ccc([N+](=O)[O-])cc1)C(=O)O)[C@H](C)O
31 | 12 | CC(=O)N[C@@H](Cc1ccccc1)C(=O)N[C@H](C(=O)N[C@@H](CC(C)C)C(=O)N[C@@H](CC(=O)O)C(=O)N[C@@H](C)C(=O)N[C@@H](CC(=O)O)C(=O)N[C@@H](Cc1ccccc1Cl)C(=O)O)[C@H](C)O
32 | 29 | CC(=O)N[C@@H](Cc1ccccc1)C(=O)N[C@H](C(=O)N[C@@H](CC(C)C)C(=O)N[C@@H](CC(=O)O)C(=O)N[C@@H](C)C(=O)N[C@@H](CC(=O)O)C(=O)N[C@@H](Cc1c[nH]cn1)C(=O)O)[C@H](C)O
33 | 24 | CC(=O)N[C@@H](Cc1ccccc1)C(=O)N[C@H](C(=O)N[C@@H](CC(C)C)C(=O)N[C@@H](CC(=O)O)C(=O)N[C@@H](C)C(=O)N[C@@H](CC(=O)O)C(=O)N[C@H](C(=O)O)c1ccccc1)[C@H](C)O

test: Relative binding affinity evaluated against mouse Ribonucleotide Reductase (RR); how it was run: as §1

Row | SMILES | Relative Ki
34 | CC(=O)N[C@@H](Cc1ccccc1)C(=O)N[C@H](C(=O)N[C@@H](CC(C)C)C(=O)N[C@@H](CC(=O)O)C(=O)N[C@@H](C)C(=O)N[C@@H](CC(=O)O)C(=O)N[C@@H](Cc1ccccc1)C(=O)N[C@@H](C)C(=O)N[C@@H](C)C(=O)O)[C@H](C)O (Ac-F[aThr]LDADFAA-OH) | > 35
35 | CC(C)C[C@H](NC(=O)[C@@H](NC(=O)[C@@H](N)Cc1ccccc1)[C@H](C)O)C(=O)N[C@@H](CC(=O)O)C(=O)N[C@@H](C)C(=O)N[C@@H](CC(=O)O)C(=O)N[C@@H](Cc1ccccc1)C(=O)O (H-F[aThr]LDADF-OH) | > 40
36 | CC(=O)N[C@@H](Cc1ccccc1)C(=O)N[C@H](C(=O)N[C@@H](CC(C)C)C(=O)N[C@@H](CC(=O)O)C(=O)N[C@@H](C)C(=O)N[C@@H](CC(=O)O)C(=O)N[C@@H](CC(C)C)C(=O)O)[C@H](C)O (Ac-F[aThr]LDADL-OH) | > 35

More lines, now with the values ahead:

Row | Relative Ki | SMILES
37 | 3.2 | CC(=O)N[C@@H](Cc1ccccc1)C(=O)N[C@H](C(=O)N[C@@H](CC(C)C)C(=O)N[C@@H](CC(=O)O)C(=O)N[C@@H](C)C(=O)N[C@@H](CC(=O)O)C(=O)N[C@@H](Cc1ccc(Cl)cc1)C(=O)O)[C@H](C)O
38 | 1 | CC(=O)N[C@@H](Cc1ccccc1)C(=O)N[C@H](C(=O)N[C@@H](CC(C)C)C(=O)N[C@@H](CC(=O)O)C(=O)N[C@@H](C)C(=O)N[C@@H](CC(=O)O)C(=O)N[C@@H](Cc1ccccc1)C(=O)O)[C@H](C)O
39 | 15 | CC(=O)N[C@@H](Cc1ccc(O)cc1)C(=O)N[C@H](C(=O)N[C@@H](CC(C)C)C(=O)N[C@@H](CC(=O)O)C(=O)N[C@@H](C)C(=O)N[C@@H](CC(=O)O)C(=O)N[C@@H](Cc1ccccc1)C(=O)O)[C@H](C)O
40 | > 20 | CC(=O)N[C@@H](Cc1ccccc1)C(=O)N[C@H](C(=O)N[C@@H](CC(C)C)C(=O)N[C@@H](CC(=O)O)C(=O)N[C@@H](C)C(=O)N[C@@H](CC(=O)O)C(=O)N[C@@H](Cc1c[nH]cn1)C(=O)O)[C@H](C)O
